From ChEMBL document CHEMBL5385966, “Synthesis and biological evaluation of new naphthalimide-thiourea derivatives as potent antimicrobial agents active against multidrug-resistant Staphylococcus aureus and Mycobacterium tuberculosis” (RSC Med Chem, 2024)
Converted amounts (≈) assume the structure as drawn. The source made the active and inactive calls. No cut-off for these calls is given here.

Assays:
Staphylococcus aureus [1] = assay: Antibacterial activity against Staphylococcus aureus ATCC 29213 assessed as bacterial growth inhibition incubated for 16 to 18 hrs by CLSI based antibiotic susceptibility testing method; assay type: functional; conditions: time 16-18 hrs
Method in brief: (§1)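 Broth microdilution in cation-adjusted Mueller-Hinton broth. Compounds were tested at […], with levofloxacin as reference and medium-only controls. Plates were incubated at 37 °C for 16-18 h. MIC was the lowest concentration with no visible growth; three independent determinations, each in duplicate.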

Mycobacteroides chelonae = assay: Antimycobacterial activity against Mycobacteroides chelonae ATCC 35752 assessed as bacterial growth inhibition incubated for 72 hrs by resazurin dye based broth microdilution method; assay type: functional, organism-based
Method in brief: (§2)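 Broth microdilution in Middlebrook 7H9 with 10% ADC-Tween-80 (0.2% glycerol, 0.05% Tween-80), inoculum ~10⁶ cfu/mL. Compounds came from 10 mg/mL DMSO stocks and were tested as two-fold serial dilutions at 37 °C, 7 days for M. tuberculosis H37Rv and 72 h for NTM. Growth was read visually with PrestoBlue resazurin dye; MIC was the lowest concentration preventing growth. Triplicate determinations, each in duplicate.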

[2] = test system: Mycolicibacterium fortuitum; assay: Antimycobacterial activity against Mycobacterium fortuitum ATCC 6841 assessed as bacterial growth inhibition incubated for 72 hrs by resazurin dye based broth microdilution method; assay type: functional, organism-based; method in brief: as §2
Acinetobacter baumannii = assay: Antibacterial activity against Acinetobacter baumannii BAA 1605 assessed as bacterial growth inhibition incubated for 16 to 18 hrs by CLSI based antibiotic susceptibility testing method; assay type: functional, organism-based; conditions: time 16-18 hrs; method in brief: as §1
[3] = test system: Mycobacteroides abscessus; assay: Antimycobacterial activity against Mycobacterium abscessus ATCC 19977 assessed as bacterial growth inhibition incubated for 72 hrs by resazurin dye based broth microdilution method; assay type: functional, organism-based; method in brief: as §2
[4] = test system: Mycobacterium tuberculosis; assay: Antimycobacterial activity against Mycobacterium tuberculosis H37Rv ATCC 27294 assessed as bacterial growth inhibition incubated for 7 days by resazurin dye based broth microdilution method; assay type: functional; conditions: H37Rv ATCC 27294, 168 h, time 7 day; method in brief: as §2
Klebsiella pneumoniae = assay: Antibacterial activity against Klebsiella pneumoniae BAA 1705 assessed as bacterial growth inhibition incubated for 16 to 18 hrs by CLSI based antibiotic susceptibility testing method; assay type: functional, organism-based; conditions: time 16-18 hrs; method in brief: as §1
Escherichia coli = assay: Antibacterial activity against Escherichia coli ATCC 25922 assessed as bacterial growth inhibition incubated for 16 to 18 hrs by CLSI based antibiotic susceptibility testing method; assay type: functional, organism-based; conditions: time 16-18 hrs; method in brief: as §1
Pseudomonas aeruginosa = assay: Antibacterial activity against Pseudomonas aeruginosa ATCC 27853 assessed as bacterial growth inhibition incubated for 16 to 18 hrs by CLSI based antibiotic susceptibility testing method; assay type: functional, organism-based; conditions: time 16-18 hrs; method in brief: as §1
Staphylococcus aureus [5] = assay: Antibacterial activity against methicillin/ceftriaxone/meropenem/gentamycin/vancomycin/teicoplanin-resistant Staphylococcus aureus VRS1 clinical isolate assessed as bacterial growth inhibition incubated for 16 to 18 hrs by CLSI based antibiotic susceptibility testing method; assay type: functional; conditions: time 16-18 hrs; method in brief: as §1
Staphylococcus aureus [6] = assay: Antibacterial activity against methicillin/ceftriaxone/meropenem/vancomycin/teicoplanin-resistant Staphylococcus aureus VRS4 clinical isolate assessed as bacterial growth inhibition incubated for 16 to 18 hrs by CLSI based antibiotic susceptibility testing method; assay type: functional; conditions: time 16-18 hrs; method in brief: as §1
Staphylococcus aureus [7] = assay: Antibacterial activity against methicillin/ceftriaxone/meropenem/vancomycin/teicoplanin-resistant Staphylococcus aureus VRS12 clinical isolate assessed as bacterial growth inhibition incubated for 16 to 18 hrs by CLSI based antibiotic susceptibility testing method; assay type: functional; conditions: time 16-18 hrs; method in brief: as §1

Row | SMILES | MIC (Staphylococcus aureus [1]) [µg/mL] | growth inhibition (GI) (Mycobacteroides chelonae) | growth inhibition (GI) [2] | growth inhibition (GI) (Acinetobacter baumannii) | growth inhibition (GI) [3] | MIC [4] [µg/mL] | growth inhibition (GI) (Klebsiella pneumoniae) | growth inhibition (GI) (Escherichia coli) | growth inhibition (GI) (Pseudomonas aeruginosa) | MIC (Staphylococcus aureus [5]) [µg/mL] | MIC (Staphylococcus aureus [6]) [µg/mL] | MIC (Staphylococcus aureus [7]) [µg/mL]
1 | CC(C)NC(=S)N1CCN(CCN2C(=O)c3cccc4cccc(c34)C2=O)CC1 | > 64 | inactive | inactive | inactive | inactive | > 64 | inactive | inactive | inactive | – | – | –
2 | O=C(CN1C(=O)c2cccc3cccc(c23)C1=O)N1CCC(NC(=S)NC23CC4CC(CC(C4)C2)C3)CC1 | 4 (≈ 7.54 µM) | inactive | inactive | inactive | inactive | 32 (≈ 60.3 µM) | inactive | inactive | inactive | – | – | –
3 | O=C(CCN1C(=O)c2cccc3cccc(c23)C1=O)N1CCN(C(=S)Nc2ccccc2)CC1 | > 64 | inactive | inactive | inactive | inactive | 32 (≈ 67.7 µM) | inactive | inactive | inactive | – | – | –
4 | O=C(CN1C(=O)c2cccc3cccc(c23)C1=O)NC1CCN(C(=S)NC2CCCC2)CC1 | > 64 | inactive | inactive | inactive | inactive | > 64 | inactive | inactive | inactive | – | – | –
5 | CN[C@H](CC(C)C)C(=O)N[C@H]1C(=O)N[C@@H](CC(N)=O)C(=O)N[C@H]2C(=O)N[C@H]3C(=O)N[C@H](C(=O)N[C@H](C(=O)O)c4cc(O)cc(O)c4-c4cc3ccc4O)[C@H](O)c3ccc(c(Cl)c3)Oc3cc2cc(c3O[C@@H]2O[C@H](CO)[C@@H](O)[C@H](O)[C@H]2O[C@H]2C[C@](C)(N)[C@H](O)[C@H](C)O2)Oc2ccc(cc2Cl)[C@H]1O [VANCOMYCIN] | – | – | – | – | – | – | – | – | – | > 64 | > 64 | > 64
6 | O=C(CN1C(=O)c2cccc3cccc(c23)C1=O)N1CCN(C(=S)Nc2ccc(Cl)cc2)CC1 | > 64 | inactive | inactive | inactive | inactive | 8 (≈ 16.2 µM) | inactive | inactive | inactive | – | – | –
7 | COc1ccc(NC(=S)N2CCN(C(=O)CN3C(=O)c4cccc5cccc(c45)C3=O)CC2)cc1 | > 64 | inactive | inactive | inactive | inactive | 64 (≈ 131 µM) | inactive | inactive | inactive | – | – | –
